“Also recorded” adds a separate entry of the source. Like-named read-outs stand apart in the source and are kept apart here.
Experiments:
α4β2 nAChRs = settings: ref Glick et al., 2000; cited from earlier work
[1] = oral administration, ref Shaffer et al., 2009, cited from earlier work
[2] = system: rats self-administering 10% ethanol; experiment: Repeated; assay type: in vivo
Method in brief: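 Rats trained on FR3 10% ethanol self-administration reached stable baseline and were randomised to drug or saline. Test compound (10 mg/kg s.c.) or saline was given 30 min before each session on 5 consecutive days, with lever presses recorded daily. Post-treatment baseline was taken 24 h after the last dose. The day after a cage change (day 3) was excluded. Analysis was two-way ANOVA with Newman–Keuls (n = 6–7).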

[3] = in vivo; ref Obach et al., 2006; Shaffer et al., 2009; cited from earlier work
[4] = system: Wistar rats consuming 20% ethanol; experiment: Intermittent access 20% ethanol two-bottle-choice drinking paradigm; assay type: in vivo
Method in brief: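 Individually housed rats on a reversed 12-h light cycle had intermittent access to 20% (v/v) ethanol versus water in a two-bottle choice. Once baseline drinking was stable, test compound or saline was given s.c. 30 min before bottles were presented. Injections were 7 days apart in a Latin square, each rat serving as its own control. Intake (g/kg) and preference were measured at 30 min, 6 h and 24 h. Analysis was repeated-measures ANOVA with Newman–Keuls.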

human α3β4 nAChRs [5] = biological target: T1, human α3β4 nAChRs (Homo sapiens, UniProt P30926+P32297); assay type: cell-based
T1 sequence (P32297 32-505): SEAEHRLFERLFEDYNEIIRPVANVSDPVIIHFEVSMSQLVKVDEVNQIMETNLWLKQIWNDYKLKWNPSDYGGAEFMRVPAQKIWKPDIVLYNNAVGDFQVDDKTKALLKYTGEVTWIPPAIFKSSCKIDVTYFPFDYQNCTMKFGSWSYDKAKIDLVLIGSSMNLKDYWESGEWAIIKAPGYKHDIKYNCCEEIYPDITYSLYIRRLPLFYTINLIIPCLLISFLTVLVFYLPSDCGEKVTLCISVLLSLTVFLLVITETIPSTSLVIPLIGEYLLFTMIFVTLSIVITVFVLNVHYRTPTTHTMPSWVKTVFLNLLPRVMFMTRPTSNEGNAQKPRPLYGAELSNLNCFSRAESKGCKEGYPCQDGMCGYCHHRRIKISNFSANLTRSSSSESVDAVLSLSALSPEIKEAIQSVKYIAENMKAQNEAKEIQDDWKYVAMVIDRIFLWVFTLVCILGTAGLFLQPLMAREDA
T1 sequence (P30926 22-498): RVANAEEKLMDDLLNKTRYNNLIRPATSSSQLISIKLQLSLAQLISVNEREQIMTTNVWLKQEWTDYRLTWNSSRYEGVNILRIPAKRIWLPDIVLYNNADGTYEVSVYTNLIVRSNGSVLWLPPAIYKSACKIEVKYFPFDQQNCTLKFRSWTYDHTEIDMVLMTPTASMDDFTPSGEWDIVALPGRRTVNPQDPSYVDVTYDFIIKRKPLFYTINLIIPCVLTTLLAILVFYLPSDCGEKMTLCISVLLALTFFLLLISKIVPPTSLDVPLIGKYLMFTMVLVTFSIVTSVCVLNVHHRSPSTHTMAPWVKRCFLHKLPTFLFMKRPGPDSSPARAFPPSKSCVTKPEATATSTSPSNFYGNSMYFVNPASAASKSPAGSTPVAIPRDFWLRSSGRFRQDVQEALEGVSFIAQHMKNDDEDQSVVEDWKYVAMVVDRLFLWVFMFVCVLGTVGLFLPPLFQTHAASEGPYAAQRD
Method in brief: (§1)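 HEK293 lines stably transfected with human α3β4 or α4β2 nAChRs. Cells were loaded in growth medium with Calcium Green-1 (2 µM final) mixed 1:1 with 20% pluronic F-127, then read on FLIPR (ex 488, em 516 nm). Agonism was a single compound addition compared with 100 µM ACh. Inhibition used 2 min pretreatment then 30 µM ACh, with ΔF taken relative to vehicle-pretreated wells. Runs were in quadruplicate, with EC50/IC50 from concentration curves.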

[6] = system: Wistar rats self-administering 10% ethanol; experiment: Operant self-administration of 10% ethanol; assay type: in vivo; settings: 10 mg/kg s.c., 30 minutes before session
Method in brief: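 Wistar rats were trained on FR3 (0.1 ml reward), 30 min daily sessions Mon–Fri, to press for 10% (v/v) ethanol. Test compound or saline was given s.c. either 30 min or 2 h before the session, depending on compound. Injections were 7 days apart in a Latin square, with the normal schedule between them. Active lever presses were analysed by repeated-measures ANOVA with Newman–Keuls (n = 8–13).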

humans = settings: cited from earlier work
α6/4β4 nAChRs = α6/4β4 nAChRs (Homo sapiens, UniProt P30926+P43681+Q15825); experiment: Binding affinity for α6/4β4 nAChRs; settings: ratio of binding affinities
α6/4β4 nAChRs, sequence (Q15825 26-239): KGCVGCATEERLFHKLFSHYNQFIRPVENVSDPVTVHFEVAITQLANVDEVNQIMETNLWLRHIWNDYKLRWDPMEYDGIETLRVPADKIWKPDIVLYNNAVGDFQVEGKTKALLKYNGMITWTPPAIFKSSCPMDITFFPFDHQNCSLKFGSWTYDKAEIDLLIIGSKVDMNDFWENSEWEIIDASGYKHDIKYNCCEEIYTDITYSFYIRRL
α6/4β4 nAChRs, sequence (P43681 241-627): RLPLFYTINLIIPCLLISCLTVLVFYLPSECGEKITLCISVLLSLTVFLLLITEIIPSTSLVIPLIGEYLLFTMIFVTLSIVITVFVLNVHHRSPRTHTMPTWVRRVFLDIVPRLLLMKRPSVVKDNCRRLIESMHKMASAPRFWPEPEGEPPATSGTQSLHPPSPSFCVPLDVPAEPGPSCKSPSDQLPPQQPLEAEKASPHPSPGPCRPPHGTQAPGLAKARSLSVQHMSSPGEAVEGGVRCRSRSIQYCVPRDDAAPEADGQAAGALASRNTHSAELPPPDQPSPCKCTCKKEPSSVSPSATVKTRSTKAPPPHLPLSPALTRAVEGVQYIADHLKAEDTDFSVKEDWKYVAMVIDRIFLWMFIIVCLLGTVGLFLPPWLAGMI
α6/4β4 nAChRs, sequence (P30926 22-498): as the sequence (P30926 22-498) above

human α4β2 nAChRs = human α4β2 nAChRs (Homo sapiens, UniProt P17787+P43681); assay type: cell-based
human α4β2 nAChRs, sequence (P43681 29-627 limits assumed): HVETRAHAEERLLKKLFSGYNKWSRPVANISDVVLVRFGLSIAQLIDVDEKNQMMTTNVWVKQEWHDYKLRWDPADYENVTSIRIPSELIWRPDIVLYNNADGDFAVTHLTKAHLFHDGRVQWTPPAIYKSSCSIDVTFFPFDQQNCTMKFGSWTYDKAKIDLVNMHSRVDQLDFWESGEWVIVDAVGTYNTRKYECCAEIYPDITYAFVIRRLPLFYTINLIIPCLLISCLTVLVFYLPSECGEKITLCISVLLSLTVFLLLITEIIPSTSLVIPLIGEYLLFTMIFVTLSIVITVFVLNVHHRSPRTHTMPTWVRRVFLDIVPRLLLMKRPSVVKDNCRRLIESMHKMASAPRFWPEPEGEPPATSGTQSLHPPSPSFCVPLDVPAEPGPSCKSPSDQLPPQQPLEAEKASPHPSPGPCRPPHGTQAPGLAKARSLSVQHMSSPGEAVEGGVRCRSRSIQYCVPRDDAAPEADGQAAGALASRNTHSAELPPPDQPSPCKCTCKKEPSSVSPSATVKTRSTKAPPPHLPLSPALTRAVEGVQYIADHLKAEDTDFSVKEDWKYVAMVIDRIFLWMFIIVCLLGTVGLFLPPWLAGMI
human α4β2 nAChRs, sequence (P17787 26-502): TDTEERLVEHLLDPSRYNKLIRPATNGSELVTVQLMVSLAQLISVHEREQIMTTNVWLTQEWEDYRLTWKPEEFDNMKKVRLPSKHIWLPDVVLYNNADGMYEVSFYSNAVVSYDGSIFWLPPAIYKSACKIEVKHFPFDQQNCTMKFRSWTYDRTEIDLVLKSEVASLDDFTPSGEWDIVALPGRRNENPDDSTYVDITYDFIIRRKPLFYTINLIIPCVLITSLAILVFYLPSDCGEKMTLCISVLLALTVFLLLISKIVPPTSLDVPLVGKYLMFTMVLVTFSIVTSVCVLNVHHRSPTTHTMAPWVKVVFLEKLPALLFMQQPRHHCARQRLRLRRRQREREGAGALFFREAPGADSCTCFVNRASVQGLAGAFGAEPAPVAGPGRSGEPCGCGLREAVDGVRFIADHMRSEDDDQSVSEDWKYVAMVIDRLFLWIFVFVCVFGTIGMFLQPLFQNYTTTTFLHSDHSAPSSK
Method in brief: as §1

[7] = Rat pharmacokinetics, unbound brain concentrations; assay type: in vivo, Sprague-Dawley rats
Method in brief: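 Sprague-Dawley rats were dosed s.c. at 1, 5 or 10 mg/kg. Unbound brain concentration (Cb,u) was estimated over time using an LC-MS/MS assay combined with tissue binding, with values in nM and n = 2 per time point.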

rats consuming ethanol = settings: 1 and 2 mg/kg; ref Steensland et al., 2007; cited from earlier work
human α3β4 nAChRs [8] = biological target: T1, human α3β4 nAChRs; settings: ref Rollema et al., 2007; cited from earlier work
[9] = clinically tested as a smoking cessation aid, ref Pfizer, data on file
[10] = male, Sprague-Dawley, rat, brain (unbound), subcutaneous, 10 mg/kg

SMILES: COCC[C@H]1CC2CN3CCc4c([nH]c5ccccc45)[C@](C(=O)OC)(C2)[C@H]13 [18-MC, 18-methoxycoronaridine]
- effect at α4β2 nAChRs (α4β2 nAChRs): no effect

SMILES: FC(F)(F)c1ccc2c(c1)[C@@H]1CNC[C@H]2C1 [CP-601932, (1S,5R)-2,3,4,5-tetrahydro-7-(trifluoromethyl)-1,5-methano-1H-3-benzazepine]
- brain penetration ([1]; rats): extensive brain penetration
- absorption [1]: well absorbed
- half-life [1]: long half-life
- rebound in active lever presses after end of chronic treatment ([2]; 10 mg/kg s.c. for 5 days, compared to baseline): no rebound increase in active lever presses
- active lever presses for 10% ethanol vs vehicle ([2]; 10 mg/kg s.c. once per day for 5 consecutive days, 30 minutes before session): decreased active lever presses
- active metabolites [3]: not formed in vivo
- ethanol consumption vs vehicle ([4]; 5 mg/kg s.c., at 30 minutes): significantly decreased high voluntary ethanol consumption
- ethanol consumption vs vehicle ([4]; 10 mg/kg s.c., 6 h and 24 h time points): decreased ethanol consumption
- ethanol consumption vs vehicle ([4]; 10 mg/kg s.c., at 30 minutes): significantly decreased high voluntary ethanol consumption
- preference for ethanol over water vs vehicle ([4]; highest dose (10 mg/kg s.c.), all time points): decreased the preference for ethanol over water
- EC50 (human α3β4 nAChRs [5]; Activation EC50, α3β4, vs 100 μM ACh): 2920 ± 320 nM
- IC50 (human α3β4 nAChRs [5]; IC50 for inhibition of α3β4 nAChRs, range given in text for both compounds): 100 to 300 nM
- IC50 (human α3β4 nAChRs [5]; Inhibition IC50, α3β4, 2 min pre-application, 30 μM ACh challenge): 257 ± 41 nM
- active lever presses for 10% ethanol vs vehicle [6]: significantly decreased the number of presses on the active lever
- side effects indicative of ganglion blocking effects (humans; clinical trial as potential smoking cessation aid): did not show side effects indicative of ganglion blocking effects
- abstinence rate (humans; [9]): moderate two-fold increase in abstinence rate that was not statistically significant
- tolerability / safety in humans (humans; [9]): safe in humans; also recorded: generally well tolerated
- fold higher affinity for α3β4 than for α6/4β4 nAChRs (α6/4β4 nAChRs): at least 10 fold
- EC50 (human α4β2 nAChRs): > 30000 nM
- IC50 (human α4β2 nAChRs): 114 ± 29 nM
- Activation of α4β2 nAChRs (Ca2+ fluorescence) (human α4β2 nAChRs; α4β2): no measurable change in Ca2+-fluoresence
- maximal unbound brain concentration Cb,u ([7]; 10 mg/kg s.c., at 30 minutes): 710 nM
- concentration at 5 h [7, 10]: 530 nM
- concentration at 24 h [7, 10]: 85 nM

SMILES: c1cnc2cc3c(cc2n1)[C@@H]1CNC[C@H]3C1 [Varenicline]
- active metabolites [3]: not formed in vivo
- ethanol intake (rats consuming ethanol): significantly reduce ethanol intake
- Activation Efficacy (% vs ACh) (human α3β4 nAChRs [8]): 93.5 ± 1.4 (5) % vs ACh
